# In paper PMC3902791 (Molecular imaging and biology : MIB : the official …, 2012):
# Read-outs that look alike come from different tables or passages of the source.
# Design: species or system human
# In short: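 Organ time–activity curves came from whole-body scan VOI data. These were fitted mono-exponentially in five animals; in the sixth, with two scans, a linear fit to the log values was used. Time-integrated activity coefficients were scaled by the ratio of body-mass-normalised human to CT-derived macaque organ masses. Intestinal values were split in thirds across small intestine, ULI and LLI. Organ doses (mSv/MBq) were computed per animal with the OLINDA/EXM 1.1 adult male model.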
structure (smiles),measurement,setting,value
"O=C(O)C[18F] [^18F-FACE, ^18F-fluoroacetate]","Organ dose to adult human model, Lungs","from animal 2, male",0.010 mSv/MBq
same,"Organ dose to adult human model, Muscle","from animal 2, male",0.010 mSv/MBq
same,"Organ dose to adult human model, Osteogenic cells","from animal 2, male",0.014 mSv/MBq
same,"Organ dose to adult human model, Pancreas","from animal 2, male",0.014 mSv/MBq
same,"Organ dose to adult human model, Red marrow","from animal 2, male",0.011 mSv/MBq
same,"Organ dose to adult human model, Skin","from animal 2, male",0.007 mSv/MBq
same,"Organ dose to adult human model, Small intestine","from animal 2, male",0.045 mSv/MBq
same,"Organ dose to adult human model, Spleen","from animal 2, male",0.011 mSv/MBq
same,"Organ dose to adult human model, Stomach wall","from animal 2, male",0.013 mSv/MBq
same,"Organ dose to adult human model, Testes","from animal 2, male",0.009 mSv/MBq
same,"Organ dose to adult human model, Thymus","from animal 2, male",0.010 mSv/MBq
same,"Organ dose to adult human model, Thyroid","from animal 2, male",0.009 mSv/MBq
same,"Organ dose to adult human model, ULI wall (upper large intestine)","from animal 2, male",0.071 mSv/MBq
same,"Organ dose to adult human model, Urinary bladder wall","from animal 2, male",0.015 mSv/MBq
same,"Dose to adult human model, Total body","from animal 3, male",0.012 mSv/MBq
same,"ED effective dose, adult human model","from animal 3, male",0.028 mSv/MBq
same,"EDE effective dose equivalent, adult human model","from animal 3, male",0.030 mSv/MBq
same,"Organ dose to adult human model, Adrenals","from animal 3, male",0.013 mSv/MBq
same,"Organ dose to adult human model, Brain","from animal 3, male",0.009 mSv/MBq
same,"Organ dose to adult human model, Breasts","from animal 3, male",0.008 mSv/MBq
same,"Organ dose to adult human model, Gallbladder wall","from animal 3, male",0.017 mSv/MBq
same,"Organ dose to adult human model, Heart wall","from animal 3, male",0.020 mSv/MBq
same,"Organ dose to adult human model, Kidneys","from animal 3, male",0.034 mSv/MBq
same,"Organ dose to adult human model, LLI wall (lower large intestine)","from animal 3, male",0.120 mSv/MBq
same,"Organ dose to adult human model, Liver","from animal 3, male",0.014 mSv/MBq
same,"Organ dose to adult human model, Lungs","from animal 3, male",0.010 mSv/MBq
same,"Organ dose to adult human model, Muscle","from animal 3, male",0.011 mSv/MBq
same,"Organ dose to adult human model, Osteogenic cells","from animal 3, male",0.016 mSv/MBq
same,"Organ dose to adult human model, Pancreas","from animal 3, male",0.014 mSv/MBq
same,"Organ dose to adult human model, Red marrow","from animal 3, male",0.012 mSv/MBq
same,"Organ dose to adult human model, Skin","from animal 3, male",0.008 mSv/MBq
same,"Organ dose to adult human model, Small intestine","from animal 3, male",0.055 mSv/MBq
same,"Organ dose to adult human model, Spleen","from animal 3, male",0.012 mSv/MBq
same,"Organ dose to adult human model, Stomach wall","from animal 3, male",0.014 mSv/MBq
same,"Organ dose to adult human model, Testes","from animal 3, male",0.010 mSv/MBq
same,"Organ dose to adult human model, Thymus","from animal 3, male",0.010 mSv/MBq
same,"Organ dose to adult human model, Thyroid","from animal 3, male",0.010 mSv/MBq
same,"Organ dose to adult human model, ULI wall (upper large intestine)","from animal 3, male",0.088 mSv/MBq
same,"Organ dose to adult human model, Urinary bladder wall","from animal 3, male",0.017 mSv/MBq
same,"Dose to adult human model, Total body","from animal 4, female",0.008 mSv/MBq
same,"ED effective dose, adult human model","from animal 4, female",0.016 mSv/MBq
same,"EDE effective dose equivalent, adult human model","from animal 4, female",0.019 mSv/MBq
same,"Organ dose to adult human model, Adrenals","from animal 4, female",0.010 mSv/MBq
same,"Organ dose to adult human model, Brain","from animal 4, female",0.005 mSv/MBq
same,"Organ dose to adult human model, Breasts","from animal 4, female",0.005 mSv/MBq
same,"Organ dose to adult human model, Gallbladder wall","from animal 4, female",0.040 mSv/MBq
same,"Organ dose to adult human model, Heart wall","from animal 4, female",0.027 mSv/MBq
same,"Organ dose to adult human model, Kidneys","from animal 4, female",0.026 mSv/MBq
same,"Organ dose to adult human model, LLI wall (lower large intestine)","from animal 4, female",0.060 mSv/MBq
same,"Organ dose to adult human model, Liver","from animal 4, female",0.032 mSv/MBq
same,"Organ dose to adult human model, Lungs","from animal 4, female",0.007 mSv/MBq
same,"Organ dose to adult human model, Muscle","from animal 4, female",0.007 mSv/MBq
same,"Organ dose to adult human model, Osteogenic cells","from animal 4, female",0.010 mSv/MBq
same,"Organ dose to adult human model, Ovaries","from animal 4, female",0.013 mSv/MBq
same,"Organ dose to adult human model, Pancreas","from animal 4, female",0.010 mSv/MBq
same,"Organ dose to adult human model, Red marrow","from animal 4, female",0.007 mSv/MBq
same,"Organ dose to adult human model, Skin","from animal 4, female",0.005 mSv/MBq
same,"Organ dose to adult human model, Small intestine","from animal 4, female",0.029 mSv/MBq
same,"Organ dose to adult human model, Spleen","from animal 4, female",0.008 mSv/MBq
same,"Organ dose to adult human model, Stomach wall","from animal 4, female",0.009 mSv/MBq
same,"Organ dose to adult human model, Thymus","from animal 4, female",0.007 mSv/MBq
same,"Organ dose to adult human model, Thyroid","from animal 4, female",0.006 mSv/MBq
same,"Organ dose to adult human model, ULI wall (upper large intestine)","from animal 4, female",0.045 mSv/MBq
same,"Organ dose to adult human model, Urinary bladder wall","from animal 4, female",0.014 mSv/MBq
same,"Organ dose to adult human model, Uterus","from animal 4, female",0.011 mSv/MBq
same,"Dose to adult human model, Total body","from animal 5, female",0.010 mSv/MBq
same,"ED effective dose, adult human model","from animal 5, female",0.018 mSv/MBq
same,"EDE effective dose equivalent, adult human model","from animal 5, female",0.021 mSv/MBq
same,"Organ dose to adult human model, Adrenals","from animal 5, female",0.012 mSv/MBq
same,"Organ dose to adult human model, Brain","from animal 5, female",0.008 mSv/MBq
same,"Organ dose to adult human model, Breasts","from animal 5, female",0.008 mSv/MBq
same,"Organ dose to adult human model, Gallbladder wall","from animal 5, female",0.036 mSv/MBq
same,"Organ dose to adult human model, Heart wall","from animal 5, female",0.015 mSv/MBq
same,"Organ dose to adult human model, Kidneys","from animal 5, female",0.042 mSv/MBq
same,"Organ dose to adult human model, LLI wall (lower large intestine)","from animal 5, female",0.062 mSv/MBq
same,"Organ dose to adult human model, Liver","from animal 5, female",0.015 mSv/MBq
same,"Organ dose to adult human model, Lungs","from animal 5, female",0.009 mSv/MBq
same,"Organ dose to adult human model, Muscle","from animal 5, female",0.010 mSv/MBq
same,"Organ dose to adult human model, Osteogenic cells","from animal 5, female",0.014 mSv/MBq
same,"Organ dose to adult human model, Ovaries","from animal 5, female",0.017 mSv/MBq
same,"Organ dose to adult human model, Pancreas","from animal 5, female",0.013 mSv/MBq
same,"Organ dose to adult human model, Red marrow","from animal 5, female",0.010 mSv/MBq
same,"Organ dose to adult human model, Skin","from animal 5, female",0.007 mSv/MBq
same,"Organ dose to adult human model, Small intestine","from animal 5, female",0.031 mSv/MBq
same,"Organ dose to adult human model, Spleen","from animal 5, female",0.011 mSv/MBq
same,"Organ dose to adult human model, Stomach wall","from animal 5, female",0.012 mSv/MBq
same,"Organ dose to adult human model, Thymus","from animal 5, female",0.009 mSv/MBq
same,"Organ dose to adult human model, Thyroid","from animal 5, female",0.009 mSv/MBq
same,"Organ dose to adult human model, ULI wall (upper large intestine)","from animal 5, female",0.047 mSv/MBq
same,"Organ dose to adult human model, Urinary bladder wall","from animal 5, female",0.017 mSv/MBq
same,"Organ dose to adult human model, Uterus","from animal 5, female",0.014 mSv/MBq
same,"Dose to adult human model, Total body","from animal 6, female",0.012 mSv/MBq
same,"ED effective dose, adult human model","from animal 6, female",0.018 mSv/MBq
same,"EDE effective dose equivalent, adult human model","from animal 6, female",0.019 mSv/MBq
same,"Organ dose to adult human model, Adrenals","from animal 6, female",0.013 mSv/MBq
same,"Organ dose to adult human model, Brain","from animal 6, female",0.010 mSv/MBq
same,"Organ dose to adult human model, Breasts","from animal 6, female",0.009 mSv/MBq
same,"Organ dose to adult human model, Gallbladder wall","from animal 6, female",0.016 mSv/MBq
same,"Organ dose to adult human model, Heart wall","from animal 6, female",0.017 mSv/MBq
same,"Organ dose to adult human model, Kidneys","from animal 6, female",0.026 mSv/MBq
same,"Organ dose to adult human model, LLI wall (lower large intestine)","from animal 6, female",0.052 mSv/MBq
same,"Organ dose to adult human model, Liver","from animal 6, female",0.017 mSv/MBq
same,"Organ dose to adult human model, Lungs","from animal 6, female",0.011 mSv/MBq
same,"Organ dose to adult human model, Muscle","from animal 6, female",0.011 mSv/MBq
same,"Organ dose to adult human model, Osteogenic cells","from animal 6, female",0.017 mSv/MBq
same,"Organ dose to adult human model, Ovaries","from animal 6, female",0.018 mSv/MBq
same,"Organ dose to adult human model, Pancreas","from animal 6, female",0.014 mSv/MBq
same,"Organ dose to adult human model, Red marrow","from animal 6, female",0.011 mSv/MBq
same,"Organ dose to adult human model, Skin","from animal 6, female",0.009 mSv/MBq
same,"Organ dose to adult human model, Small intestine","from animal 6, female",0.029 mSv/MBq
same,"Organ dose to adult human model, Spleen","from animal 6, female",0.013 mSv/MBq
same,"Organ dose to adult human model, Stomach wall","from animal 6, female",0.013 mSv/MBq
same,"Organ dose to adult human model, Thymus","from animal 6, female",0.011 mSv/MBq
same,"Organ dose to adult human model, Thyroid","from animal 6, female",0.011 mSv/MBq
same,"Organ dose to adult human model, ULI wall (upper large intestine)","from animal 6, female",0.040 mSv/MBq
same,"Organ dose to adult human model, Urinary bladder wall","from animal 6, female",0.021 mSv/MBq
same,"Organ dose to adult human model, Uterus","from animal 6, female",0.016 mSv/MBq
